Experimental findings from publication PMC6626068 (Journal of Advanced Research, 2019) are described below.

Read-outs that look alike come from different tables or passages of the source.

Holding throughout (format): cell-based
One experiment has as its system HeLa cells. The experiment is described as follows: Annexin V/PI double staining flow cytometry, HeLa. To be noted: 1 μM, 48 h (positive control).
In the next experiment the test system is MCF-7 cells. The experiment in a line: Annexin V/PI double staining flow cytometry, MCF-7. To be noted: MCF-7, 1 μM, 48 h (positive control). In general terms: Flow cytometry measures light scatter and fluorescence of single cells or particles in a stream.
In another experiment the test system is HepG2. The experiment is described as follows: MTT cytotoxicity assay, HepG2 cells. To be noted: read-out: IC50 (μM) HepG2. The method in brief:
(§1)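 Cells were grown in DMEM with 10% FBS and 1% penicillin/streptomycin at 37 °C under 5% CO₂, then seeded at 1 × 10⁴ cells/well. After 24 h they received the test compound at 0, 2.5, 5, 10, 20 and 40 μM for 72 h, with doxorubicin as positive control. MTT (5 mg/mL stock) was added for 4 h, formazan dissolved in DMSO for 10 min, A570 read, and IC50 calculated.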
Background: Tetrazolium assays rely on reduction of a dye to a coloured formazan, in cell work by metabolically active cells.

A further experiment concerns HCT-116. The experiment in a line: MTT cytotoxicity assay, HCT-116 cells. Particulars: read-out: IC50 (μM) HCT-116. The method in brief:
as §1

The test system of another experiment is MCF-7. The experiment is described as follows: MTT cytotoxicity assay, MCF-7 cells. Particulars: for IC50: read-out: IC50 (μM) MCF-7. The method in brief: as §1
The test system of the next experiment is MDA-MB-231. The experiment in a line: MTT cytotoxicity assay, MDA-MB-231 cells. To be noted: read-out: IC50 (μM) MDA-MB-231. The method in brief:
as §1

The subject of another experiment is HeLa. The experiment is described as follows: MTT cytotoxicity assay, HeLa cells. To be noted: 72 h; for IC50: read-out: IC50 (μM) HeLa. The method in brief: as §1
The test system of a further experiment is HUVEC. The experiment is described as follows: MTT cytotoxicity assay, normal cell line HUVEC. Particulars: 72 h, read-out: IC50 (μM) HUVEC.
For the next experiment, the system named is GFP-LC3-HeLa cells. The experiment in a line: Autophagy detection using GFP-LC3 expression in HeLa cells. To be noted: 25 μM, 24 h, observation control. In short, it runs like this:
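HeLa cells stably expressing GFP-LC3, grown in 24-well plates, were exposed to the test compound for 24 h, either at 10 μM for screening or at 2.5, 5, 10 and 20 μM. Chloroquine phosphate at 25 μM served as the observation control. GFP-LC3 puncta were imaged by fluorescence microscopy, and dots per cell were counted.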

Turning to `COc1cc2c(c(OC)c1OC)-c1ccc(OC)c(=O)cc1[C@@H](NC(C)=O)CC2` [Colchicine, colchicine], the results for the “apoptosis rate (early + late apoptotic cells)” value with HeLa cells and in the experiment with MCF-7 cells were 45.62% and 38.01%, respectively.

Consider `COc1cc(OC)c(-c2coc3c(CC=C(C)C)c(OC)c(OC)cc3c2=O)cc1OC` [Compound 4, 8-(γ, γ-dimethylallyl)-6,7,2′,4′,5′-pentamethoxyisoflavone], for which the IC50 in the experiment on HepG2 (Homo sapiens, HepG2, 72 h) was 8.74 ± 0.83 µM; in the experiment with HCT-116 (Homo sapiens, HCT-116, 72 h) it was 8.61 ± 0.72 µM; in the experiment on MCF-7 (Homo sapiens, MCF7, 72 h), 18.5 ± 0.51 µM; with MDA-MB-231 (Homo sapiens, MDA-MB-231, 72 h), 15.8 ± 2.15 µM; with HeLa (Homo sapiens), 7.86 ± 1.21 µM; in the experiment with HUVEC (Homo sapiens, HUVEC), > 50 µM. Besides, in the experiment with MCF-7 (50 μM, 72 h, MTT), the “growth inhibition of MCF-7 cells (primary screening)” value was “most active”. Also, in the experiment on HeLa (50 μM, MTT), the “growth inhibition of HeLa cells (primary screening)” value is recorded as “most active”.

For `CCN(CC)CCCC(C)Nc1ccnc2cc(Cl)ccc12` (centres unmarked) [chloroquine phosphate], the “GFP-LC3 dots (autophagosomes)” value with GFP-LC3-HeLa cells is reported as “obvious increase in the GFP-LC3 dots”.

As for `COc1cc(-c2coc3c(CC=C(C)C)c(OC)c(OC)c(O)c3c2=O)c(OC)cc1O` [Compound 5, 8-(γ, γ-dimethylallyl)-5,4′-dihydroxy-6,7,2′,5′-tetramethoxyisoflavone], the IC50 in the experiment on HepG2 (Homo sapiens, HepG2, 72 h) was 31.6 ± 2.06 µM; with HCT-116 (Homo sapiens, HCT-116, 72 h), 25.9 ± 0.85 µM; with MCF-7 (Homo sapiens, MCF7, 72 h) it was 35.1 ± 1.44 µM; with MDA-MB-231 (Homo sapiens, MDA-MB-231, 72 h) it was 27.6 ± 4.54 µM; in the experiment on HeLa (Homo sapiens), 35.7 ± 3.91 µM; with HUVEC (Homo sapiens, HUVEC) it was > 50 µM.

As for `COc1cccc2c1C(=O)c1c(O)c3c(c(O)c1C2=O)C[C@@](O)(C(=O)CO)C[C@@H]3O[C@H]1C[C@H](N)[C@H](O)[C@H](C)O1` [Doxorubicin, reference compound], the IC50 with HepG2 (Homo sapiens, HepG2, 72 h) stood at 0.02 ± 0.002 µM; with HCT-116 (Homo sapiens, HCT-116, 72 h), 0.03 ± 0.003 µM; with MCF-7 (Homo sapiens, MCF7, 72 h) it was 0.02 ± 0.003 µM; in the experiment with MDA-MB-231 (Homo sapiens, MDA-MB-231, 72 h) it was 0.03 ± 0.002 µM; with HeLa (Homo sapiens), 0.03 ± 0.001 µM; in the experiment with HUVEC (Homo sapiens, HUVEC), 0.04 ± 0.005 µM.

Regarding “3,9-dihydroxypterocarp-6a-en [Compound 17]”, the IC50 was 34.2 ± 1.87 µM in the experiment on HepG2 (MTT, 72 h, means ± SEM (n = 3)); 39.7 ± 2.06 µM in the experiment on HCT-116 (MTT, 72 h, means ± SEM (n = 3)); 30.3 ± 1.32 µM with MCF-7 (MTT, 72 h, means ± SEM (n = 3)); 36.8 ± 5.61 µM in the experiment on MDA-MB-231 (MTT, 72 h, means ± SEM (n = 3)); 36.1 ± 7.34 µM in the experiment with HeLa (MTT, means ± SEM (n = 3)); > 50 µM in the experiment on HUVEC (normal cell line, MTT, compounds at 50 μM, means ± SEM (n = 3)).

By IC50 is commonly meant the concentration needed to halve the response being measured.
